A selection: hits, their analogues and other compounds. The true share with any hit is near 2.1%.
HTR2A ag = mouse Htr2a agonists via beta-arrestin recruitment, primary screen, cell-based, luminescence; 360,000 compounds, 0.66% hits; activation, % at 7.6 µM; 5-hydroxytryptamine receptor 2A (Mus musculus), P35363; CHO-K1 mHTR2A beta-arrestin complementation; percent of 30 µM serotonin response; AID 624169, 2012;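 active means activation above a run cutoff, the mean activation of all tested compounds plus 3 SD, cut at about 14% in these data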;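 further: 0% = plate median of compound wells and 100% = 30 µM serotonin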
CXCR6 block = CXCR6 receptor inhibitors, primary screen, cell-based, beta-arrestin, luminescence, CHO-K1 PathHunter, 1536-well. C-X-C chemokine receptor type 6 (Homo sapiens), O00574. inhibition, % at 20 µM. 360,000 compounds, 0.36% hits. AID 602244, 2012; in the data active means inhibition above about 34%, passing the limit was not always enough;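 further: antagonist mode with CXCL16 agonist at 10 nM final; 0% = 10 nM CXCL16 with DMSO and 100% = unstimulated wells without agonist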
APJ antag = antagonists of human apelin receptor APJ, primary screen, CHO-K1 cells, beta-arrestin complementation, luminescence | P35414 | inhibition, % at 20 µM | 330,000 compounds, 0.32% hits;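 active means inhibition above about 40% at 20 µM, limit read from the data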;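 further: cells challenged with 10 nM apelin-13 agonist together with compound; plate controls were apelin-13 plus DMSO wells for no effect and DMSO wells lacking apelin-13 for full effect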
Target sequence (P35414 whole entry, looked up): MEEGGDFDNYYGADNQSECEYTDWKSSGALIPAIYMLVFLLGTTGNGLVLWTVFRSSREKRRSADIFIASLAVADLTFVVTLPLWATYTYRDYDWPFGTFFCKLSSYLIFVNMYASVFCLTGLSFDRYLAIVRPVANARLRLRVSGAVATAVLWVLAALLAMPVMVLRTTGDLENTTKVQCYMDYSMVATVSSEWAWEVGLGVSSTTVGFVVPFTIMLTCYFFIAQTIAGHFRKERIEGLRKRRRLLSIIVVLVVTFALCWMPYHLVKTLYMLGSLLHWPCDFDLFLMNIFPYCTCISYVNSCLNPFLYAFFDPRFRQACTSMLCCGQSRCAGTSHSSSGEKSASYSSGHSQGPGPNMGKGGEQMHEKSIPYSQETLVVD
APJ agonist = agonists of human apelin receptor APJ, primary screen, CHO-K1 cells, PathHunter beta-arrestin, luminescence; activation, % at 20 µM; 330,000 compounds, 0.11% hits; P35414; 0% DMSO wells, 100% apelin;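 active means activation more than six SD over the plate average, tested at 20 µM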;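 further: 0% = DMSO alone and 100% = apelin-13 at 10 nM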
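system = engineered CHO-K1 APJ arrestin reporter cells | input = 1000 cells per well | timing = overnight seeding, 90 min compound at 25 °C, 1 h detection | measured by = enzyme-fragment complementation luminescence | read-out = beta-arrestin recruitment to APJ as agonist activity, luminescent signal | control set = negative DMSO alone, positive Apelin-13 at 10 nM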
CCR6 antag = CCR6 receptor antagonists, primary screen, cell-based, CHO-K1, luminescence, beta-arrestin, uHTS | C-C chemokine receptor type 6 (Homo sapiens), P51684 | AID 493098, 2011 | CHO-K1 CCR6 PathHunter beta-arrestin, CCL20-stimulated | 340,000 compounds, 0.49% hits | inhibition, % at 20 µM;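 active means compounds whose inhibition of the agonist-driven luminescence signal at 20 µM reaches about 50%, limit read from the data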;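 further: cells stimulated with CCL20 at 14 nM final; plate controls were DMSO with CCL20 for no effect and DMSO without agonist for full effect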
EBI2 antag = EBI2 receptor antagonists, beta-arrestin recruitment, primary screen, cell-based, luminescence, 7a,25-OHC stimulation, uHTS; inhibition, % at 5 µM; G-protein coupled receptor 183 (Homo sapiens), P32249; 360,000 compounds, 0.81% hits; 7a,25-OHC stimulated; in the data active means inhibition above about 38%;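 further: enzyme fragment complementation signal reports receptor beta-arrestin coupling in cells; 0% = agonist plus DMSO wells and 100% = wells without agonist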
APJ ag conf = agonists of human apelin receptor APJ, confirmation, cell-based, single concentration, CHO-K1, beta-arrestin, luminescence. shares compounds with APJ agonist. CHO-K1 APJ PathHunter beta-arrestin. activation, % at 20 µM. 310 compounds, 10% hits;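 active means activation above 40%, taking the highest of four retests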;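 further: plate controls were DMSO wells for no effect and apelin-13 at 10 nM for full effect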
* marks the source's active call; other numbers are inactive results; . = not tested or not shown.

SMILES | HTR2A ag | CXCR6 block | APJ antag | APJ agonist | CCR6 antag | EBI2 antag | APJ ag conf
CCOc1ncccc1C(=O)Nc1ccc(C)cn1 | 13 | -4 | 31 | 7 | 5 | -5 | .
COc1ccc(C(=O)O/N=C(\N)Cc2ccc([N+](=O)[O-])cc2)c(OC)c1 | 4 | -10 | -24 | 21* | -12 | 5 | 32
N#Cc1cc2cc3ccccc3nc2n2c(=O)c3ccccc3nc12 | 1 | -18 | -31 | 15* | 7 | -15 | 3
N#CCSc1nc2ccccc2c(=O)n1CCC(=O)NCCc1ccccc1 | -4 | 2 | -3 | -4 | -6 | 8 | .
COc1ccc2[nH]c3c(=O)n(/N=C/[C@H]4C(C)C=C(C)CC4C)c(=O)[nH]c3c2c1 (stereo partly drawn) | -5 | -12 | -30 | 24* | -2 | -8 | 28
O=c1[nH][nH]c2c1[C@H](c1ccc(F)cc1)O[C@H](CCC(F)(F)F)C2 | 8 | -1 | . | . | . | -6 | .
Cc1cc(C)n(CCc2nc(-c3cccs3)cs2)n1 | 2 | -6 | 7 | -1 | 20 | 11 | .
COc1ccc(CCN2CCC(Nc3nc4ccccc4n3Cc3ccc(F)cc3)CC2)cc1 | 3 | 1 | 18 | 32* | 4 | -2 | 17
CN(C)S(=O)(=O)c1ccc(C(=O)NCC(=O)N/N=C/c2cccs2)cc1 | 3 | 1 | -5 | -3 | 5 | 10 | .
CC(C)Nc1ccc(Nc2ccnc3cc4ccccc4cc23)cc1 | -14 | 12 | 10 | 24* | 23 | 24 | 34
COc1cc(OC)c(/C=C2\C(=O)Nc3ccccc32)c(OC)c1 | . | . | 9 | -2 | 13 | . | .
COc1ccc2oc(C(=O)N(Cc3ccco3)Cc3cccs3)c(C)c2c1 | -4 | 2 | 3 | 7 | 17 | 30 | .
Cc1c(NC(=O)CN2C(=O)c3ccccc3C2=O)c(=O)n(-c2ccccc2)n1C | 3 | -12 | 5 | -2 | 6 | -5 | .
COc1ccc(COC(=O)C2=C(C)NC(=O)NC2c2ccc(F)cc2)cc1 (stereo not drawn) | 4 | 2 | -7 | 23* | -20 | -8 | 12
Cc1cc(NN)nc(NS(=O)(=O)c2ccccc2Cl)n1 | -3 | 1 | -13 | -1 | -9 | -6 | .
Clc1ccc(CN2CCc3c([nH]c4ccccc34)C2)cc1Cl | 3 | -3 | -14 | 85* | 14 | 16 | 3
Cc1ccc(C)c2nc3sc(C(=O)N4CCOCC4)c(N)c3cc12 | -4 | 0 | 5 | -1 | -3 | 29 | .
CCCCNc1c(-c2cccc(-c3ccc(OC)cc3)c2)nc2ccc(C)cn12 | 12 | -11 | -26 | 52* | -3 | -95 | 15
COc1ccc(/C(N)=N/OC(=O)c2ccc([N+](=O)[O-])c(C)c2)cc1OC | -2 | -13 | -14 | 11* | -13 | 1 | 10
COc1ccc(C2=CC(=O)C[C@H](c3ccc(F)cc3)C2)cc1F | 2 | 3 | 11 | -5 | 20 | 34 | .
COc1cccc(NC(=O)CCN2C(=O)C3CC=CCC3C2=O)c1 (stereo not drawn) | 3 | 6 | -11 | -4 | 8 | 1 | .
COc1cccc2c(O)c(-c3ccccc3)c(=O)[nH]c12 | 1 | -2 | -17 | -4 | 8 | 1 | .
CCCCCCc1cc2cc(-c3nnc(-c4cc(OC)c(OC)c(OC)c4)o3)c(=O)oc2cc1O | . | . | -87 | 16* | -88 | . | 54*
CC(=O)Nc1ccc(N=Cc2c(O)c(C(=O)Nc3ccccc3)cc3ccccc23)cc1 | . | . | -29 | 3 | -19 | . | .
COc1ccc(CC(=O)Nc2cccc(-c3nnc(-c4ccc(C)cc4)o3)c2)cc1OC | 4 | 14 | -14 | 28* | 21 | -21 | 24
SMILES | HTR2A ag | CXCR6 block | APJ antag | APJ agonist | CCR6 antag | EBI2 antag | APJ ag conf
CCCCCCc1cc2cc(-c3nnc(-c4ccccc4O)o3)c(=O)oc2cc1O | 0 | -41 | -75 | 25* | -59 | -32 | 52*
Cc1cc(C(=O)O/N=C(\N)c2ccncc2)ccc1[N+](=O)[O-] | -1 | -15 | -39 | 16 | 4 | -19 | .
O=C1N=C(N2CCCC2)S/C1=C\c1ccccc1 | -1 | -5 | -2 | 0 | 7 | 0 | .
CCCCc1ccc(NC(=O)COc2ccc(C(=O)Nc3ccccc3OCC)cc2)cc1 | 4 | -5 | -6 | 36* | -7 | -8 | 4
C/C(=N\NC(=S)NCCc1ccccc1)c1ccc(O)cc1O | -6 | 0 | -5 | 7 | 9 | 6 | .
COc1ccc(/C(N)=N/OC(=O)c2cccs2)cc1OC | -2 | -15 | -72 | 18* | -5 | -1 | 26
CCOCCCNC(=O)C(c1ccccc1)N(Cc1ccc2c(c1)OCO2)C(=O)c1ccccc1O (stereo not drawn) | 2 | -3 | 6 | -3 | 2 | 9 | .
COc1cc(C(=O)c2nccc3cc(OC)c(OC)cc23)c([N+](=O)[O-])cc1OC | 3 | -2 | -11 | 14* | -4 | -23 | 4
COc1cccc(CN2CC(C(=O)NCCSc3nnnn3C)CCC2=O)c1 (stereo not drawn) | -1 | -4 | 8 | 9 | 5 | 1 | .
N/C(=N\OC(=O)c1cc(Br)ccc1Cl)c1cccnc1 | -3 | -18 | -105 | 11* | -16 | -21 | 28
COc1ccc(/C=N/N(C(C)=O)c2nc(-c3ccc(C)cc3)cs2)cc1 | -1 | 2 | -35 | 50* | 9 | -4 | 14
COc1ccc(C(=O)O/N=C(\N)Cc2ccc(Cl)cc2)cc1OC | -4 | -2 | -57 | 12* | -7 | 14 | 24
C=CCn1cc(-c2ccc(Cl)cc2)cc(C#N)c1=O | 5 | -2 | -1 | -4 | 1 | 3 | .
O=C(Nc1ccccc1N1CCOCC1)c1ccc([N+](=O)[O-])s1 | 7 | 3 | -30 | 10* | 9 | -30 | 27
CCc1ccccc1N(CC(=O)NC(C)(C)CC)C(=O)CCC(=O)Nc1nccs1 | -1 | 6 | -9 | -4 | 14 | 12 | .
Cc1cc(C)nc(/N=C(\N)Nc2ccc(OCCC(C)C)cc2)n1 | -3 | -3 | -3 | 16* | -1 | -19 | 7
CCN(CC)c1ccc(/C=C2/C(=O)c3ccc(C(=O)O)cc3C2=O)cc1 | -1 | 56* | . | . | 77* | 18 | .

From PubChem BioAssay
